These results are taken from ChEMBL document CHEMBL4321814, “Design of Gallinamide A Analogs as Potent Inhibitors of the Cysteine Proteases Human Cathepsin L and Trypanosoma cruzi Cruzain” (J Med Chem, 2019).

As a reminder, the IC50 is the midpoint of a concentration-inhibition curve.

Calls of active or inactive are those of the source. No cut-off for these calls is given here.

Data set [1] is described as follows: Cytotoxicity in mouse C2C12 cells assessed as reduction in cell viability incubated for 3 days. The data set is classed as cell-based. As to conditions: read-out: LD50.
For another data set, the target named is Cruzipain (Trypanosoma cruzi, UniProt P25779). In words: Inhibition of recombinant Trypanosoma cruzi Cruzain expressed in Pichia pastoris using Z-Phe-Arg-AMC substrate incubated for 30 mins by fluorescence based assay.
Sequence of Cruzipain (P25779 whole entry): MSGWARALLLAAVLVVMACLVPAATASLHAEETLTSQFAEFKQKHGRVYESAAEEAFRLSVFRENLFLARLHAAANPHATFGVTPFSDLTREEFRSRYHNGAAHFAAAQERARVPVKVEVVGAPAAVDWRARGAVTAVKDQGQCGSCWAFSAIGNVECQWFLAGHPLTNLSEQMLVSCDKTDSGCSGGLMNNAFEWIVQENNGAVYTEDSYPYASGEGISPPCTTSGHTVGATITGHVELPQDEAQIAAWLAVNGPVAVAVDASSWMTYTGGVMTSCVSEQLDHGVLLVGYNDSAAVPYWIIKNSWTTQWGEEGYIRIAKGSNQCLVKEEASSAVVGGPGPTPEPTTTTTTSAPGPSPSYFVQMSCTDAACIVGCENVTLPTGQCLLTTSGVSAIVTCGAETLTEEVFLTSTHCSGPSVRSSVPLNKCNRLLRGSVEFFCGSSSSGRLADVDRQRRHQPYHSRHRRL
The next data set has as its system Trypanosoma cruzi. The data set is classed as functional. As to conditions: C2C12, 72 h, read-out: LD50 (the source's name).
Data set [2] deals with Procathepsin L (Homo sapiens) (UniProt P07711). In words: Inhibition of human cathepsin L assessed as Kinact /Ki ratio using fluorogenic substrate cbz-FR-AMC monitored for 90 to 120 mins by spectrophotometry. In a few lines:
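Continuous kinetic assay with 0.5 ng/mL final cathepsin L and 10 μM Z-FR-AMC, with DMSO below 6%. Inhibitors were a 3-fold, 11-point series from […] to 1.0 μM. Substrate and inhibitor were combined and enzyme was added to start the reaction. AMC release was read for 2 h and converted via an AMC standard curve. Progress curves were fitted to a six-parameter covalent inhibition model (k_inact, association/dissociation constants).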

Data set [3] shares this target. In words: Irreversible inhibition of human cathepsin L assessed as reduction in enzyme activity using fluorogenic substrate cbz-FR-AMC incubated for 30 mins followed by 100 fold dilution and measured after 2 hrs by spectrophotometry. In a few lines:
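Preincubation-dilution: cathepsin L at 100-fold final assay concentration incubated 30 min with inhibitor at 10-fold its IC₅₀. Then diluted 100-fold into assay buffer with 10 μM Z-FR-AMC, giving standard enzyme level and 0.1× IC₅₀ inhibitor. AMC fluorescence read continuously in kinetic mode for 2 h and activity compared with vehicle control.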

Data set [4] has the same target. In words: Irreversible inhibition of human cathepsin L assessed as residual enzyme activity using fluorogenic substrate cbz-FR-AMC incubated for 30 mins followed by 100 fold dilution and measured after 2 hrs by spectrophotometry.
Data set [5] has the same target. As to the kind of experiment: Irreversible inhibition of human cathepsin L assessed as residual enzyme activity using fluorogenic substrate cbz-FR-AMC incubated for 30 mins followed by 100 fold dilution and measured after 1 hrs by spectrophotometry.
The target is the same in data set [6]. In words: Reversible inhibition of human cathepsin L assessed as residual enzyme activity using fluorogenic substrate cbz-FR-AMC incubated for 30 mins followed by 100 fold dilution and measured after 1 hrs by spectrophotometry.

Sequence of Procathepsin L (Homo sapiens) (P07711 114-333 limits assumed): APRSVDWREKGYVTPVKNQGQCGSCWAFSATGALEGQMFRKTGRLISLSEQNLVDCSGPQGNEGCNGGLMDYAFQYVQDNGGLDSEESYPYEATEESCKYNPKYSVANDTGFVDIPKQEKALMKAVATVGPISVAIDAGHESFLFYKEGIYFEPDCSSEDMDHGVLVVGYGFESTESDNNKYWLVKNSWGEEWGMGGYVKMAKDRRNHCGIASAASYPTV

As to `CC[C@H](C)[C@@H](C(=O)O[C@@H](CC(C)C)C(=O)N[C@@H](CC(C)C)C(=O)N[C@H](/C=C/C(=O)N1C(=O)C=C(OC)[C@H]1Cc1ccccc1)Cc1ccccc1)N(C)C`, the CC50 at 72 h in data set [1] was greater than 10000 nM. Moreover, at Cruzipain, the IC50 is 1.07 nM. For the same molecule, the LC50 in the data set on Trypanosoma cruzi was 33.3 nM. The Ratio in data set [2] was determined as 1030 ×10³ /M/s.
Consider `CC(C)CCNC(=O)[C@H](CC(C)C)NC(=O)[C@H]1O[C@@H]1C(=O)O`, for which the inhibition entry in data set [3] was “Active”.
With `COC1=CC(=O)N(C(=O)/C=C/[C@H](Cc2ccccc2)NC(=O)[C@H](CC(C)C)NC(=O)[C@H](CC(C)C)OC(=O)[C@H](Cc2ccccc2)N(C)C)[C@H]1C`, the CC50 at 72 h in data set [1] is greater than 10000 nM. Also, at Cruzipain, the IC50 came out at 1.2 nM. The LC50 in the data set with Trypanosoma cruzi was 60.3 nM. Also, the Ratio in data set [2] is 819 ×10³ /M/s.
For `COC1=CC(=O)N(C(=O)/C=C/[C@H](Cc2ccccc2)NC(=O)[C@H](CC(C)C)NC(=O)[C@H](CC(C)C)OC(=O)[C@H](Cc2ccccc2)N(C)C)[C@@H]1Cc1ccccc1` the same measures were greater than 10000 nM, 3.69 nM, greater than 10000 nM and 1390 ×10³ /M/s.
In the case of `CC[C@H](C)[C@@H](C(=O)O[C@@H](CC(C)C)C(=O)N[C@@H](CC(C)C)C(=O)N[C@H](/C=C/C(=O)N1C(=O)C=C(OC)[C@@H]1CC(C)C)Cc1ccccc1)N(C)C`, the CC50 at 72 h in data set [1] was greater than 10000 nM. Also, the IC50 at Cruzipain was found to be 1.08 nM. The LC50 in the data set on Trypanosoma cruzi worked out at 61.8 nM.
On to `COC1=CC(=O)N(C(=O)/C=C/[C@H](Cc2ccccc2)NC(=O)[C@H](CC(C)C)NC(=O)[C@H](CC(C)C)OC(=O)[C@H](Cc2ccccc2)N(C)C)[C@H]1Cc1ccccc1`, for which the CC50 at 72 h in data set [1] was greater than 10000 nM. Moreover, the IC50 at Cruzipain is 1.35 nM. For the same molecule, the LC50 in the data set with Trypanosoma cruzi was greater than 10000 nM. The Ratio in data set [2] was found to be 1060 ×10³ /M/s.
On to `COC1=CC(=O)N(C(=O)/C=C/[C@H](Cc2ccccc2)NC(=O)[C@H](CC(C)C)NC(=O)[C@H](CC(C)C)OC(=O)[C@H](C(C)C)N(C)C)[C@H]1CC(C)C`, for which the CC50 at 72 h in data set [1] was greater than 10000 nM. The IC50 at Cruzipain stood at 0.25 nM. Besides, in the data set on Trypanosoma cruzi, the LC50 turned out to be 16.4 nM. Also, in data set [2], the Ratio was 1780 ×10³ /M/s.
`CC[C@H](C)[C@@H](C(=O)O[C@@H](CC(C)C)C(=O)N[C@@H](CC(C)C)C(=O)N[C@@H](C)/C=C/C(=O)N1C(=O)C=C(OC)[C@@H]1C)N(C)C` [GALLINAMIDE A]: the Activity in data set [4] came to 5%. Further, the CC50 at 72 h in data set [1] is greater than 10000 nM. The IC50 at Cruzipain amounted to 0.26 nM. Further, in the data set with Trypanosoma cruzi, the LC50 was determined as 14.7 nM. In addition, the inhibition result in data set [5] is “Active”. Besides, in data set [2], the Ratio stood at 901 ×10³ /M/s.
For `CC[C@H](C)[C@@H](C(=O)O[C@@H](CC(C)C)C(=O)N[C@@H](CC(C)C)C(=O)N[C@H](/C=C/C(=O)N1C(=O)C=C(OC)[C@@H]1Cc1ccccc1)Cc1ccccc1)N(C)C`, in data set [1], the CC50 at 72 h is greater than 10000 nM. Moreover, the IC50 at Cruzipain was determined as 1.15 nM. Also, the LC50 in the data set on Trypanosoma cruzi is 33.8 nM. In addition, the Ratio in data set [2] came to 719 ×10³ /M/s.
For `CC[C@H](C)[C@@H](C(=O)O[C@@H](CC(C)C)C(=O)N[C@@H](CC(C)C)C(=O)N[C@@H](/C=C/C(=O)N1C(=O)C=C(OC)[C@H]1Cc1ccccc1)Cc1ccccc1)N(C)C`, the CC50 at 72 h in data set [1] is greater than 10000 nM. For the same molecule, the half-inhibitory concentration (IC50) at Cruzipain amounted to 37.1 nM. The LC50 in the data set with Trypanosoma cruzi was 537 nM. Also, in data set [2], the Ratio is 23.9 ×10³ /M/s.
For the molecule `O=C(Cn1ccnc1[N+](=O)[O-])NCc1ccccc1` [BENZNIDAZOLE], the LC50 in the data set on Trypanosoma cruzi stood at 1500 nM.
In the case of `CC[C@H](C)[C@@H](C(=O)O[C@@H](CC(C)C)C(=O)N[C@@H](CC(C)C)C(=O)N[C@@H](/C=C/C(=O)N1C(=O)C=C(OC)[C@@H]1Cc1ccccc1)Cc1ccccc1)N(C)C`, the CC50 at 72 h in data set [1] is greater than 10000 nM. The IC50 on Cruzipain was found to be 81 nM. Moreover, in the data set on Trypanosoma cruzi, the LC50 stood at 1080 nM. The Ratio in data set [2] was 6.9 ×10³ /M/s.
As for `CC[C@H](C)[C@@H](C(=O)O[C@@H](CC(C)C)C(=O)N[C@@H](CC(C)C)C(=O)N[C@@H](C)/C=C/C(=O)N1C(=O)C=C(OC)[C@@H]1Cc1ccccc1)N(C)C`, in data set [1], the CC50 at 72 h was greater than 10000 nM. For the same molecule, the IC50 at Cruzipain amounted to 0.76 nM. Besides, in the data set on Trypanosoma cruzi, the LC50 came out at 19.1 nM.
For `CC[C@H](C)[C@@H](C(=O)O[C@@H](CC(C)C)C(=O)N[C@@H](CC(C)C)C(=O)N[C@@H](C)CCC(=O)N1C(=O)C=C(OC)[C@@H]1C)N(C)C`, the Activity in data set [6] turned out to be 75%.
For `CC[C@H](C)[C@@H](C(=O)O[C@@H](CC(C)C)C(=O)N[C@@H](CC(C)C)C(=O)N[C@H](/C=C/C(=O)N1C(=O)C=C(OC)[C@@H]1C)Cc1ccccc1)N(C)C`, the CC50 at 72 h in data set [1] was greater than 10000 nM. On Cruzipain, the IC50 stood at 0.84 nM. Moreover, the LC50 in the data set on Trypanosoma cruzi amounted to 35.8 nM.
For `COC1=CC(=O)N(C(=O)/C=C/[C@H](C)NC(=O)[C@H](CC(C)C)NC(=O)[C@H](CC(C)C)OC(=O)[C@H](C(C)C)N(C)C)[C@H]1C`, the CC50 at 72 h in data set [1] was greater than 10000 nM. The IC50 at Cruzipain worked out at 2.89 nM. Further, the LC50 in the data set on Trypanosoma cruzi was determined as 12.9 nM. Besides, the Ratio in data set [2] was determined as 487 ×10³ /M/s.
On to `CC[C@H](C)[C@@H](C(=O)O[C@@H](CC(C)C)C(=O)N[C@@H](CC(C)C)C(=O)N[C@@H](C)/C=C/C(=O)N1C(=O)C=C(OC)[C@@H]1CC(C)C)N(C)C`, for which the CC50 at 72 h in data set [1] was greater than 10000 nM. In addition, the IC50 on Cruzipain came to 0.49 nM. Besides, in the data set with Trypanosoma cruzi, the LC50 worked out at 5.1 nM. In data set [2], the Ratio came out at 2510 ×10³ /M/s.
On the same counts, the results for `COC1=CC(=O)N(C(=O)/C=C/[C@H](C)NC(=O)[C@H](CC(C)C)NC(=O)[C@H](CC(C)C)OC(=O)[C@H](Cc2ccccc2)N(C)C)[C@H]1Cc1ccccc1` are greater than 10000 nM, 0.73 nM, 18.6 nM and 3480 ×10³ /M/s.
In the case of `C#CCCCCOC1=CC(=O)N(C(=O)/C=C/[C@H](C)NC(=O)[C@H](CC(C)C)NC(=O)[C@H](CC(C)C)OC(=O)[C@H]([C@@H](C)CC)N(C)C)[C@@H]1C`, the CC50 at 72 h in data set [1] is greater than 10000 nM. At Cruzipain, the IC50 was determined as 0.47 nM. In addition, the LC50 in the data set with Trypanosoma cruzi worked out at 17 nM.
